Results published in ChEMBL document CHEMBL5724801, “EUbOPEN Chemogenomics Library - Multiplex” (2024).
“And” between values parts separate entries of the source, which are not always exact repeats. Identical values can stand only once.

Test system: HEK-293T
Experiment: Multiplex assay against HEK293T
Format: toxicity, cell-based
Details: human
Method in brief: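 Live cells were stained at seeding with Hoechst33342, BioTracker Green Microtubule Cytoskeleton Dye, MitoTracker Red and Annexin V Alexa Fluor 680, then imaged on a CQ1 microscope at 37°C and 5% CO2 after compound addition. CellPathfinder machine-learning gating split cells into Hoechst high-intensity objects or normal cells. Normal cells were split into healthy, pyknosed or fragmented nuclei, and pyknosed cells into mitotic or apoptotic. Tubulin, mitochondrial-mass and membrane-permeability phenotypes are per cents of healthy-nucleus cells.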

[1] = 12 h, 1 µM, compound concentration 1 uM
[2] = 12 h, 10 µM, compound concentration 10 uM
[3] = 24 h, 1 µM, compound concentration 1 uM
[4] = 24 h, 10 µM, compound concentration 10 uM
[5] = 48 h, 1 µM, compound concentration 1 uM
[6] = 48 h, 10 µM, compound concentration 10 uM

COCCCN1CCC(NC(=O)c2cc(Cl)c(N)c3c2OCC3)CC1 [PRUCALOPRIDE]
Population Apoptotic (%) [1]: 22% and 31% | Population Fragmented Nuclei (%) [1]: 10% and 4% | Population Healthy Nuclei (%) [1]: 80% and 82% | Population Hoechst High Intensity Objects (%) [1]: 8% and 7% | Population Membrane Permeable-Phenotype (%) [1]: 0% | Population Mitochondria Different-Phenotype (%) [1]: 36% and 59% | Population Mitotic Cells (%) [1]: 77% and 68% | Population Normal (%) [1]: 91% and 92% | Population Pyknosed Nuclei (%) [1]: 9% and 12% | Population Tubulin-Different-Phenotype (%) [1]: 21% and 16% | Total Cell Count [1]: 416 and 397 | Population Apoptotic (%) [2]: 37% and 56% | Population Fragmented Nuclei (%) [2]: 8% and 10% | Population Healthy Nuclei (%) [2]: 74% and 72% | Population Hoechst High Intensity Objects (%) [2]: 4% and 10% | Population Membrane Permeable-Phenotype (%) [2]: 0% | Population Mitochondria Different-Phenotype (%) [2]: 59% and 75% | Population Mitotic Cells (%) [2]: 62% and 43% | Population Normal (%) [2]: 95% and 89% | Population Pyknosed Nuclei (%) [2]: 17% | Population Tubulin-Different-Phenotype (%) [2]: 43% and 35% | Total Cell Count [2]: 421 and 261 | Population Apoptotic (%) [3]: 20% and 28% | Population Fragmented Nuclei (%) [3]: 11% and 8% | Population Healthy Nuclei (%) [3]: 78% and 84% | Population Hoechst High Intensity Objects (%) [3]: 5% and 4% | Population Membrane Permeable-Phenotype (%) [3]: 1% and 0% | Population Mitochondria Different-Phenotype (%) [3]: 18% and 39% | Population Mitotic Cells (%) [3]: 79% and 71% | Population Normal (%) [3]: 94% and 95% | Population Pyknosed Nuclei (%) [3]: 10% and 6% | Population Tubulin-Different-Phenotype (%) [3]: 14% and 10% | Total Cell Count [3]: 590 and 546 | Population Apoptotic (%) [4]: 28% and 50% | Population Fragmented Nuclei (%) [4]: 8% and 13% | Population Healthy Nuclei (%) [4]: 77% and 73% | Population Hoechst High Intensity Objects (%) [4]: 4% and 9% | Population Membrane Permeable-Phenotype (%) [4]: 0% | Population Mitochondria Different-Phenotype (%) [4]: 48% and 51% | Population Mitotic Cells (%) [4]: 71% and 50% | Population Normal (%) [4]: 95% and 90% | Population Pyknosed Nuclei (%) [4]: 13% and 12% | Population Tubulin-Different-Phenotype (%) [4]: 32% and 25% | Total Cell Count [4]: 531 and 341 | Population Apoptotic (%) [5]: 24% and 21% | Population Fragmented Nuclei (%) [5]: 15% and 11% | Population Healthy Nuclei (%) [5]: 76% and 81% | Population Hoechst High Intensity Objects (%) [5]: 2% and 1% | Population Membrane Permeable-Phenotype (%) [5]: 1% and 0% | Population Mitochondria Different-Phenotype (%) [5]: 16% and 15% | Population Mitotic Cells (%) [5]: 75% and 78% | Population Normal (%) [5]: 97% and 98% | Population Pyknosed Nuclei (%) [5]: 7% and 6% | Population Tubulin-Different-Phenotype (%) [5]: 11% and 9% | Total Cell Count [5]: 1001 and 832 | Population Apoptotic (%) [6]: 20% and 35% | Population Fragmented Nuclei (%) [6]: 16% | Population Healthy Nuclei (%) [6]: 77% and 75% | Population Hoechst High Intensity Objects (%) [6]: 1% and 3% | Population Membrane Permeable-Phenotype (%) [6]: 1% and 0% | Population Mitochondria Different-Phenotype (%) [6]: 32% and 31% | Population Mitotic Cells (%) [6]: 79% and 64% | Population Normal (%) [6]: 98% and 96% | Population Pyknosed Nuclei (%) [6]: 6% and 7% | Population Tubulin-Different-Phenotype (%) [6]: 16% and 15% | Total Cell Count [6]: 772 and 528

c1ccc2nc(N3CCNCC3)ccc2c1 [QUIPAZINE]
Population Apoptotic (%) [1]: 6.35% and 5.69% | Population Fragmented Nuclei (%) [1]: 1.8% and 5.66% | Population Healthy Nuclei (%) [1]: 49.61% and 16.98% | Population Hoechst High Intensity Objects (%) [1]: 0% | Population Membrane Permeable-Phenotype (%) [1]: 0.52% and 0% | Population Mitochondria Different-Phenotype (%) [1]: 33.16% and 11.11% | Population Mitotic Cells (%) [1]: 93.65% and 94.31% | Population Normal (%) [1]: 100% | Population Pyknosed Nuclei (%) [1]: 48.59% and 77.36% | Total Cell Count [1]: 389 and 159 | Population Apoptotic (%) [2]: 10.22% and 12.62% | Population Fragmented Nuclei (%) [2]: 1.36% and 2.36% | Population Hoechst High Intensity Objects (%) [2]: 0.68% and 0% | Population Membrane Permeable-Phenotype (%) [2]: 0.65% and 4.76% | Population Mitochondria Different-Phenotype (%) [2]: 23.53% and 19.05% | Population Mitotic Cells (%) [2]: 89.78% and 87.38% | Population Normal (%) [2]: 99.32% and 100% | Population Pyknosed Nuclei (%) [2]: 46.6% and 81.1% | Total Cell Count [2]: 296 and 127 | Population Apoptotic (%) [3]: 10.39% and 10% | Population Fragmented Nuclei (%) [3]: 1.31% and 1.74% | Population Healthy Nuclei (%) [3]: 73.44% and 34.3% | Population Hoechst High Intensity Objects (%) [3]: 0% | Population Membrane Permeable-Phenotype (%) [3]: 2.9% and 0% | Population Mitochondria Different-Phenotype (%) [3]: 14.29% and 11.86% | Population Mitotic Cells (%) [3]: 89.61% and 90% | Population Normal (%) [3]: 100% | Population Pyknosed Nuclei (%) [3]: 25.25% and 63.95% | Population Tubulin-Different-Phenotype (%) [3]: 16.29% and 6.78% | Population Apoptotic (%) [4]: 18.49% and 17.05% | Population Fragmented Nuclei (%) [4]: 1.63% and 1.53% | Population Healthy Nuclei (%) [4]: 74.08% and 31.3% | Population Hoechst High Intensity Objects (%) [4]: 0.41% and 0% | Population Membrane Permeable-Phenotype (%) [4]: 1.1% and 0% | Population Mitochondria Different-Phenotype (%) [4]: 15.98% and 14.63% | Population Mitotic Cells (%) [4]: 81.51% and 82.95% | Population Normal (%) [4]: 99.59% and 100% | Population Pyknosed Nuclei (%) [4]: 24.29% and 67.18% | Population Tubulin-Different-Phenotype (%) [4]: 15.98% and 9.76% | Population Fragmented Nuclei (%) [5]: 2.36% and 0.5% | Population Healthy Nuclei (%) [5]: 83.55% and 65% | Population Hoechst High Intensity Objects (%) [5]: 0.15% and 0% | Population Membrane Permeable-Phenotype (%) [5]: 6.88% and 1.54% | Population Mitochondria Different-Phenotype (%) [5]: 14.83% and 16.15% | Population Mitotic Cells (%) [5]: 95.81% and 81.16% | Population Normal (%) [5]: 99.85% and 100% | Population Pyknosed Nuclei (%) [5]: 14.09% and 34.5% | Population Apoptotic (%) [6]: 13.64% and 6.25% | Population Fragmented Nuclei (%) [6]: 3.18% and 1.42% | Population Healthy Nuclei (%) [6]: 86.82% and 64.54% | Population Hoechst High Intensity Objects (%) [6]: 0% | Population Membrane Permeable-Phenotype (%) [6]: 5.34% and 3.3% | Population Mitochondria Different-Phenotype (%) [6]: 17.59% and 12.09% | Population Mitotic Cells (%) [6]: 86.36% and 93.75% | Population Normal (%) [6]: 100%
